From ChEMBL document CHEMBL4196022, “Alkynyl-containing phenylthiazoles: Systemically active antibacterial agents effective against methicillin-resistant Staphylococcus aureus (MRSA)” (Eur J Med Chem, 2018)
Values after ≈ are worked out from the molar mass of the structure shown. Active and inactive are the calls of the source. No cut-off for these calls is given here.

Experiments:
Staphylococcus aureus [1] = experiment: Antibacterial activity against methicillin-resistant Staphylococcus aureus NRS107 after 20 hrs by broth microdilution assay; assay type: functional; conditions: NRS107, 20 h
How it was run: (§1)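 Broth microdilution per CLSI in cation-adjusted Mueller Hinton broth. Compounds serially diluted, in triplicate. Incubation at 37 °C for at least 20 hours. MIC taken as the lowest concentration with no visible bacterial growth.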

Staphylococcus aureus [2] = experiment: Bactericidal activity against methicillin-resistant Staphylococcus aureus USA300 up to 18 hrs by broth microdilution assay; assay type: functional; conditions: USA300, 18 h, read-out: MBC99.9
Staphylococcus aureus [3] = experiment: Antibacterial activity against methicillin-resistant Staphylococcus aureus NRS119 after 20 hrs by broth microdilution assay; assay type: functional; conditions: NRS119, 20 h; how it was run: as §1
Staphylococcus aureus [4] = experiment: Bactericidal activity against methicillin-resistant Staphylococcus aureus NRS119 up to 18 hrs by broth microdilution assay; assay type: functional; conditions: NRS119, 18 h, read-out: MBC99.9
Staphylococcus aureus [5] = experiment: Antibacterial activity against methicillin-resistant Staphylococcus aureus NRS123 (USA400) after 20 hrs by broth microdilution assay; assay type: functional; how it was run: as §1
Staphylococcus aureus [6] = experiment: Bactericidal activity against methicillin resistant Staphylococcus aureus NRS123 (USA400) up to 18 hrs by broth microdilution assay; assay type: functional; conditions: read-out: MBC99.9
Staphylococcus aureus [7] = experiment: Antibacterial activity against vancomycin-resistant Staphylococcus aureus VRS10 after 20 hrs by broth microdilution assay; assay type: functional; conditions: VRS10, 20 h; how it was run: as §1
Staphylococcus aureus [8] = experiment: Bactericidal activity against methicillin resistant vancomycin-resistant Staphylococcus aureus VRS10 up to 18 hrs by broth microdilution assay; assay type: functional; conditions: VRS10, 18 h, read-out: MBC99.9
Staphylococcus aureus [9] = experiment: Antibacterial activity against vancomycin-resistant Staphylococcus aureus VRS11a after 20 hrs by broth microdilution assay; assay type: functional; how it was run: as §1
Staphylococcus aureus [10] = experiment: Bactericidal activity against methicillin resistant vancomycin-resistant Staphylococcus aureus VRS11a up to 18 hrs by broth microdilution assay; assay type: functional; conditions: read-out: MBC99.9
Staphylococcus aureus [11] = experiment: Antibacterial activity against vancomycin-resistant Staphylococcus aureus VRS12 after 20 hrs by broth microdilution assay; assay type: functional; conditions: VRS12, 20 h; how it was run: as §1
Staphylococcus aureus [12] = experiment: Bactericidal activity against methicillin resistant vancomycin-resistant Staphylococcus aureus VRS12 up to 18 hrs by broth microdilution assay; assay type: functional; conditions: VRS12, 18 h, read-out: MBC99.9
How it was run: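 MBC set up from the MIC plates. Aliquots from wells with no growth spotted onto tryptic soy agar and incubated at 37 °C for at least 18 hours. MBC taken as the lowest concentration giving 99.9% inhibition of bacterial growth.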

Staphylococcus aureus [13] = experiment: Potency index, ratio of vancomycin MIC to compound MIC for antibacterial activity against vancomycin-resistant Staphylococcus aureus VRS10; assay type: functional
Staphylococcus aureus [14] = experiment: Potency index, ratio of vancomycin MIC to compound MIC for antibacterial activity against vancomycin-resistant Staphylococcus aureus VRS11a; assay type: functional
Staphylococcus aureus [15] = experiment: Potency index, ratio of vancomycin MIC to compound MIC for antibacterial activity against vancomycin-resistant Staphylococcus aureus VRS12; assay type: functional
Staphylococcus aureus [16] = experiment: Ratio of MBC to MIC for methicillin-resistant Staphylococcus aureus USA300; assay type: functional
How it was run: (§2)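 MBC/MIC ratio. […] MBC by plating no-growth wells onto tryptic soy agar at 37 °C for at least 18 h; taken as the concentration giving 99.9% growth inhibition.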

Staphylococcus aureus [17] = experiment: Ratio of MBC to MIC for methicillin-resistant Staphylococcus aureus NRS107; assay type: functional; how it was run: as §2
Staphylococcus aureus [18] = experiment: Ratio of MBC to MIC for methicillin-resistant Staphylococcus aureus NRS119; assay type: functional; how it was run: as §2
Staphylococcus aureus [19] = experiment: Ratio of MBC to MIC for methicillin-resistant Staphylococcus aureus NRS123 (USA400); assay type: functional; how it was run: as §2
Staphylococcus aureus [20] = experiment: Ratio of MBC to MIC for vancomycin-resistant Staphylococcus aureus VRS10; assay type: functional; how it was run: as §2
Staphylococcus aureus [21] = experiment: Ratio of MBC to MIC for vancomycin-resistant Staphylococcus aureus VRS11a; assay type: functional; how it was run: as §2
Staphylococcus aureus [22] = experiment: Ratio of MBC to MIC for vancomycin-resistant Staphylococcus aureus VRS12; assay type: functional; how it was run: as §2
Staphylococcus aureus [23] = experiment: Bactericidal activity against methicillin-resistant Staphylococcus aureus NRS123 (USA400) at 4 times MIC after 24 hrs by time kill assay; assay type: functional, organism-based
J774 = experiment: Cytotoxicity against mouse J774 cells assessed as reduction in cell viability up to 16 ug/ml after 24 hrs by MTS assay; assay type: cell-based; conditions: j774, 24 h
How it was run: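 J774 murine macrophages were grown in DMEM with 10% FBS at 37 °C, 5% CO2. Compounds were tested at 8, 16 and 32 μg/mL in triplicate for 24 h, with a DMSO-matched control. MTS was added for 4 h and absorbance read at 490 nm. Viability is given as % of DMSO control (mean ± SD); Student t-test with Holm-Sidak test.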

Staphylococcus aureus [24] = experiment: Antibacterial activity against methicillin-resistant Staphylococcus aureus NRS123 (USA400) infected in mouse J774 cells at 16 ug/ml after 24 hrs; assay type: functional, organism-based
How it was run: (§3)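 J774 macrophages grown in DMEM with 10% FBS at 37 °C, 5% CO2. Infected with USA400 at MOI ~100:1 for 1 h, then washed with gentamicin 50 μg/mL. Treated in triplicate wells for 24 h, washed with gentamicin again and lysed with 0.1% Triton X-100. Lysate plated on tryptic soy agar for 18–22 h; CFU/mL counted.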

HRT-18 cell line = experiment: Cytotoxicity against human HRT18 cells assessed as reduction in cell viability up to 32 ug/ml after 2 hrs by MTS assay; assay type: cell-based; conditions: hrt-18, 2 h
[25] = Selectivity index, ratio of toxic concentration for human HRT18 cells to MIC for methicillin-resistant Staphylococcus aureus; assay type: toxicity; conditions: read-out: Selectivity Index
Staphylococcus aureus [26] = experiment: Antibacterial activity against methicillin-resistant Staphylococcus aureus USA300 infected in Caenorhabditis elegans AU37 assessed as reduction in bacterial burden at 20 ug/ml after 18 hrs relative to control; assay type: functional; design: scale not given: the % may be the effect or the level left
How it was run: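 L4-stage C. elegans AU37 infected on USA300 lawns for 6 h and washed with M9 buffer. 25–30 worms per well exposed to 20 μg/mL for 18 h, in triplicate. Worms then lysed and plated on TSA with 5 μg/mL nalidixic acid for 17 h at 37 °C. CFU per worm expressed as % reduction versus PBS.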

Staphylococcus aureus [27] = experiment: Antibacterial activity against methicillin-resistant Staphylococcus aureus USA300 in Balb/c mouse skin infection model assessed as reduction in bacterial burden in wounded skin area at 2% administered topically twice daily for 5 consecutive days measured 12 hrs post last dose relative to control; assay type: functional; design: scale not given: the % may be the effect or the level left
How it was run: (§4)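 Female Balb/c mice, 8 weeks old, n=5 per group. Intradermal injection of 40 μL of 1.32×10^9 CFU/mL USA300; a wound formed by ~66 h. Treated topically with a 2% suspension in petroleum jelly twice daily for 5 days; the vehicle group served as control. Wounds excised 12 h after the last dose, homogenized in PBS and plated on mannitol salt agar; sites also observed for redness and swelling.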

Staphylococcus aureus [28] = experiment: Bactericidal activity against methicillin-resistant Staphylococcus aureus USA300 at 4 times MIC after 24 hrs by time kill assay; assay type: functional, organism-based
Mus musculus [29] = experiment: Induction of inflammation in Balb/c mouse infected with methicillin-resistant Staphylococcus aureus USA300 assessed as redness around wounded skin area at 2% administered topically twice daily for 5 consecutive days measured 12 hrs post last dose relative to control; assay type: organism-based; conditions: in vivo, topical_or_ocular; how it was run: as §4
Mus musculus [30] = experiment: Induction of inflammation in Balb/c mouse infected with methicillin-resistant Staphylococcus aureus USA300 assessed as swelling around wounded skin area at 2% administered topically twice daily for 5 consecutive days measured 12 hrs post last dose; assay type: organism-based; conditions: in vivo, topical_or_ocular; how it was run: as §4
Mus musculus [31] = experiment: Toxicity in wounded skin area of Balb/c mouse infected with methicillin-resistant Staphylococcus aureus USA300 at 2% administered topically twice daily for 5 consecutive days measured 12 hrs post last dose; assay type: organism-based; conditions: in vivo, topical_or_ocular; how it was run: as §4
[32] = Induction of proton motive force collapse in Escherichia coli inverted membrane vesicle in presence of ATP-driven PMF generation system by ACMA-based fluorescence assay; assay type: functional, cell membranes
How it was run: (§5)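 E. coli inverted membrane vesicles had proton motive force generated either by ATP or by succinate/O2. PMF collapse was followed as a dose response to give EC50, with CCCP as the reference uncoupler.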

[33] = Induction of proton motive force collapse in Escherichia coli inverted membrane vesicle in presence of succinate/O2-driven PMF generation system by ACMA-based fluorescence assay; assay type: functional, cell membranes; how it was run: as §5
Staphylococcus aureus [34] = experiment: Antibacterial activity against methicillin-resistant Staphylococcus aureus NRS123 (USA400) infected in mouse J774 cells at 4 ug/ml after 24 hrs; assay type: functional, organism-based; how it was run: as §3

With `CCCCCC#Cc1ccc(-c2nc(C)c(/C(C)=N/NC(=N)N)s2)cc1` the MIC (Staphylococcus aureus [1]) was 2 µg/mL (≈ 5.44 µM), the MBC (Staphylococcus aureus [2]) was 4 µg/mL (≈ 10.9 µM) and the MIC (Staphylococcus aureus [3]) was 2 µg/mL (≈ 5.44 µM). The MBC (Staphylococcus aureus [4]) was 2 µg/mL (≈ 5.44 µM), the MIC (Staphylococcus aureus [5]) was 2 µg/mL (≈ 5.44 µM) and the MBC (Staphylococcus aureus [6]) was 2 µg/mL (≈ 5.44 µM). It also gave an MIC (Staphylococcus aureus [7]) of 2 µg/mL (≈ 5.44 µM), an MBC (Staphylococcus aureus [8]) of 2 µg/mL (≈ 5.44 µM) and an MIC (Staphylococcus aureus [9]) of 1 µg/mL (≈ 2.72 µM). For the same compound, the MBC (Staphylococcus aureus [10]) was 2 µg/mL (≈ 5.44 µM), the MIC (Staphylococcus aureus [11]) was 2 µg/mL (≈ 5.44 µM) and the MBC (Staphylococcus aureus [12]) was 2 µg/mL (≈ 5.44 µM). For the same compound, the Ratio (Staphylococcus aureus [13]) was >100, the Ratio (Staphylococcus aureus [14]) was >100 and the Ratio (Staphylococcus aureus [15]) was 8. For the same compound, the Ratio (Staphylococcus aureus [16]) was “<=3”, the Ratio (Staphylococcus aureus [17]) was “<=3” and the Ratio (Staphylococcus aureus [18]) was “<=3”. For the same compound, the Ratio (Staphylococcus aureus [19]) was “<=3”, the Ratio (Staphylococcus aureus [20]) was “<=3” and the Ratio (Staphylococcus aureus [21]) was “<=3”. For the same compound, the Ratio (Staphylococcus aureus [22]) was “<=3”, the Activity (Staphylococcus aureus [23]) was “Active” and the Activity (J774) was “Non-Toxic”. For the same compound, the Activity (Staphylococcus aureus [24]) was “Active”, the Activity (HRT-18 cell line) was “Non-Toxic” and the selectivity ratio [25] was 7 to 31. For the same compound, the Activity (Staphylococcus aureus [26]) was 90%, the Activity (Staphylococcus aureus [27]) was 71% and the Activity (Staphylococcus aureus [28]) was “Active”. For the same compound, the Activity (Mus musculus [29]) was “Non-Toxic”, the Activity (Mus musculus [30]) was “Non-Toxic” and the Activity (Mus musculus [31]) was “Non-Toxic”.

For `N#CC(C#N)=NNc1cccc(Cl)c1` [CARBONYL CYANIDE M-CHLOROPHENYLHYDRAZONE], the EC50 [32] was 470 nM and the EC50 [33] was 210 nM.

For `CN[C@H](CC(C)C)C(=O)N[C@H]1C(=O)N[C@@H](CC(N)=O)C(=O)N[C@H]2C(=O)N[C@H]3C(=O)N[C@H](C(=O)N[C@H](C(=O)O)c4cc(O)cc(O)c4-c4cc3ccc4O)[C@H](O)c3ccc(c(Cl)c3)Oc3cc2cc(c3O[C@@H]2O[C@H](CO)[C@@H](O)[C@H](O)[C@H]2O[C@H]2C[C@](C)(N)[C@H](O)[C@H](C)O2)Oc2ccc(cc2Cl)[C@H]1O` [VANCOMYCIN], the MIC (Staphylococcus aureus [11]) was 16 µg/mL (≈ 11 µM), the MBC (Staphylococcus aureus [12]) was 256 µg/mL (≈ 177 µM) and the Activity (Staphylococcus aureus [23]) was “Active”. For the same compound, the Activity (Staphylococcus aureus [34]) was “inactive” and the Activity (Staphylococcus aureus [26]) was “Active”.
